{"source": "paper PMC11387822", "about": "(Scientific Reports, 2024)", "key": {"[1]": {"target": "BuChE (Homo sapiens, UniProt P06276)", "sequence (P06276 29-602)": "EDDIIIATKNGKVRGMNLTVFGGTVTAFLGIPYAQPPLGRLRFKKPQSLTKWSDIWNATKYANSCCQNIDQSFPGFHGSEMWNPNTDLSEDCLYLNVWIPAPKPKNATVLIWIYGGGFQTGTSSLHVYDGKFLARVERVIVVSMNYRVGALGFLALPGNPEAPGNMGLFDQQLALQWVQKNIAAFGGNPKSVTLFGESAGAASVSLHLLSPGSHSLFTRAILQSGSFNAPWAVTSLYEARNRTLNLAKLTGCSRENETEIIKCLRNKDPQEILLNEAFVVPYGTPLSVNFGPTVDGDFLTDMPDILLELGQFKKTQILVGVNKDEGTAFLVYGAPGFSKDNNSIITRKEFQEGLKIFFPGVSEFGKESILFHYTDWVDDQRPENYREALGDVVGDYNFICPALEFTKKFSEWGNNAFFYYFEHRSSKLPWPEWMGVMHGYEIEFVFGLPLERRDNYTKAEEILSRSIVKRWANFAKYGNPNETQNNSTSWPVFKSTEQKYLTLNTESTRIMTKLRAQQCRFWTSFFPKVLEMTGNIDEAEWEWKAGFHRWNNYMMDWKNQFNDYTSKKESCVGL", "assay": "In vitro BuChE inhibitory activity", "type": "biochemical", "conditions": "for BuChE IC50: mean ± SD (n = 3)"}, "[2]": {"target": "T1, AChE (Homo sapiens, UniProt P22303)", "T1 sequence (P22303 32-614)": "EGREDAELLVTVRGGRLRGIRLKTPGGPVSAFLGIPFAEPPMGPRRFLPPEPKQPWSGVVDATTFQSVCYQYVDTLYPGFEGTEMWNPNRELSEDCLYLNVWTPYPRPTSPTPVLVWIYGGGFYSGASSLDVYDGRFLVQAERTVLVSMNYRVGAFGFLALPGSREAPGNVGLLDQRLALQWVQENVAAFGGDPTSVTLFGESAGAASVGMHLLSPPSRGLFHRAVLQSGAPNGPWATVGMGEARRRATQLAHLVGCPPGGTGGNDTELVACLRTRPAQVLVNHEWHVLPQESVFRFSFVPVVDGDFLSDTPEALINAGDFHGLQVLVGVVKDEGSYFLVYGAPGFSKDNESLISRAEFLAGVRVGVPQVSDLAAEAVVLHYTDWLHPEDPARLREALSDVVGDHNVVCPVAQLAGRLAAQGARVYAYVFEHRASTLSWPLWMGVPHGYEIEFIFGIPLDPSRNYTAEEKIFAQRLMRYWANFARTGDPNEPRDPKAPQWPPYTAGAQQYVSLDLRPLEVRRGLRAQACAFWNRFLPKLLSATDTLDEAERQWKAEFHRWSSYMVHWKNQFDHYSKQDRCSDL", "assay": "In vitro AChE inhibitory activity", "type": "biochemical", "conditions": "for AChE IC50: mean ± SD (n = 3)"}, "[3]": {"target": "BACE1 (Homo sapiens, UniProt P56817)", "sequence (P56817 46-501)": "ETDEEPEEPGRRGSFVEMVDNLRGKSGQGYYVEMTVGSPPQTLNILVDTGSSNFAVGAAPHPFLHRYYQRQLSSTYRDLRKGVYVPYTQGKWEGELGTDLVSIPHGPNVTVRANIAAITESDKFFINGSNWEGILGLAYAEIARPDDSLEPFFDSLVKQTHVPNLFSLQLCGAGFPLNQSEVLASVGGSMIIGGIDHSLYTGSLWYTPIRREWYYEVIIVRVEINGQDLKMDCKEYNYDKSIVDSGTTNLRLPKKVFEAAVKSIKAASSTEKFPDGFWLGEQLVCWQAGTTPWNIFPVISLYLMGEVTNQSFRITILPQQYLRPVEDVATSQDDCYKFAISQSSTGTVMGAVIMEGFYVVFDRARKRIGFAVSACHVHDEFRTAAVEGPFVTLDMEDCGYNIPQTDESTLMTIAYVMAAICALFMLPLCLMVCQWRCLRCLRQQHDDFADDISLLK", "assay": "BACE1 inhibitory activity, FRET-based assay kit", "type": "biochemical"}, "[4]": {"assay": "Metal chelating activity by UV-visible spectrometry, mole ratio method", "type": "physicochemical", "conditions": "UV 200-600 nm, methanol, 5d 20 μM, Fe3+ 0-50 μM, 30 min room temperature", "procedure,_shortened": "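Test compound (20 μM in absolute methanol) was titrated with FeCl3 (0–50 μM Fe3+) and incubated 30 min at room temperature. UV absorption from 200 to 600 nm was recorded with and without Fe3+ in a 1 cm quartz cuvette. Complex stoichiometry was taken from the mole ratio method.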"}, "[5]": {"target": "T1, AChE", "assay": "Kinetic characterization of AChE inhibition", "type": "biochemical"}}, "note": "“Also recorded” adds a separate entry of the source."}
{"smiles": "Cn1cc(-c2cc(C(=O)NN=Cc3ccccc3)no2)c2ccccc21", "note": "[Compound 5a, N'-Benzylidene-5-(1-methyl-1H-indol-3-yl)isoxazole-3-carbohydrazide]", "values": [{"measurement": "BuChE IC50", "setting": "[1]", "result": "no inhibitory potencies"}, {"measurement": "AChE IC50", "setting": "[2]", "result": "no inhibitory potencies"}]}
{"smiles": "Cn1cc(-c2cc(C(=O)NN=Cc3ccccc3O)no2)c2ccccc21", "note": "[Compound 5b, N'-(2-Hydroxybenzylidene)-5-(1-methyl-1H-indol-3-yl)isoxazole-3-carbohydrazide]", "values": [{"measurement": "IC50", "setting": "[1]", "result": "92.8 ± 2.29", "unit": "µM"}, {"measurement": "IC50", "setting": "[3]", "result": "2.79 ± 0.52", "unit": "µM"}]}
{"smiles": "COc1cccc(C=NNC(=O)c2cc(-c3cn(C)c4ccccc34)on2)c1", "note": "[Compound 5d, N'-(3-Methoxybenzylidene)-5-(1-methyl-1H-indol-3-yl)isoxazole-3-carbohydrazide]", "values": [{"measurement": "BuChE IC50", "setting": "[1]", "result": "no notable inhibition; also recorded: no potency"}, {"measurement": "IC50", "setting": "[2]", "result": "29.5 ± 0.31", "unit": "µM"}, {"measurement": "metal chelating ability against Fe3+", "setting": "[4]", "result": "had biometal chelation ability"}, {"measurement": "IC50", "setting": "[3]", "result": "2.85 ± 0.09", "unit": "µM"}, {"measurement": "Ki", "setting": "[5]", "result": 19.3, "unit": "µM"}, {"measurement": "inhibition pattern on AChE", "setting": "[5]; Lineweaver-Burk: Km increased, Vmax unchanged", "result": "competitive"}]}
{"smiles": "COc1cccc(C=NNC(=O)c2cc(-c3cn(C)c4ccccc34)on2)c1O", "note": "[Compound 5g, N'-(2-Hydroxy-3-methoxybenzylidene)-5-(1-methyl-1H-indol-3-yl)isoxazole-3-carbohydrazide]", "values": [{"measurement": "IC50", "setting": "[2]", "result": "63.8 ± 4.04", "unit": "µM"}]}
{"smiles": "Cn1cc(-c2cc(C(=O)NN=Cc3ccccc3F)no2)c2ccccc21", "note": "[Compound 5h, N'-(2-Fluorobenzylidene)-5-(1-methyl-1H-indol-3-yl)isoxazole-3-carbohydrazide]", "values": [{"measurement": "AChE IC50", "setting": "[2]", "result": "no potency"}]}
{"smiles": "Cn1cc(-c2cc(C(=O)NN=Cc3ccccc3Cl)no2)c2ccccc21", "note": "[Compound 5i, N'-(2-Chlorobenzylidene)-5-(1-methyl-1H-indol-3-yl)isoxazole-3-carbohydrazide]", "values": [{"measurement": "AChE IC50", "setting": "[2]", "result": "no potency"}]}
{"smiles": "Cn1cc(-c2cc(C(=O)NN=Cc3cccc(Br)c3)no2)c2ccccc21", "note": "[Compound 5j, N'-(3-Bromobenzylidene)-5-(1-methyl-1H-indol-3-yl)isoxazole-3-carbohydrazide]", "values": [{"measurement": "AChE IC50", "setting": "[2]", "result": "no potency"}, {"measurement": "IC50", "setting": "[3]", "result": "1.99 ± 0.15", "unit": "µM"}]}
{"smiles": "Cn1cc(-c2cc(C(=O)NN=Cc3cccc([N+](=O)[O-])c3)no2)c2ccccc21", "note": "[Compound 5k, N'-(3-Nitrobenzylidene)-5-(1-methyl-1H-indol-3-yl)isoxazole-3-carbohydrazide]", "values": [{"measurement": "IC50", "setting": "[1]", "result": "71.3 ± 0.76", "unit": "µM"}]}
